Results taken from ChEMBL document CHEMBL1154422, “First characterization of heterogeneous resistance to imipenem in invasive nontypeable Haemophilus influenzae isolates” (2007).
≈ marks a conversion by molar mass, not a printed value. Calls of active or inactive are those of the source. The calls are words filed in the database; no cut-off is given here.

Legend:
[1] = tested on: Haemophilus influenzae; experiment: Antimicrobial activity against imipenem-susceptible invasive nontypeable Haemophilus influenzae isolate 251 by Etest; assay type: functional
Outline: (§1)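 Etest MIC on Haemophilus test medium (HTM) agar plates following CLSI guidelines, with a high inoculum (3 × 10^8 to 4 × 10^8 CFU/ml). Strains were maintained on Vitox-supplemented chocolate agar at 37°C with 5% CO2. H. influenzae ATCC 49247 and ATCC 10211 served as quality controls. Interpretation used CLSI breakpoints.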

[2] = tested on: Haemophilus influenzae; experiment: Antimicrobial activity against imipenem-susceptible Haemophilus influenzae Rd by Etest; assay type: functional
Outline: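 Etest MIC on HTM agar per CLSI, inoculum 3 × 10^8 to 4 × 10^8 CFU/ml, with strains grown on Vitox-supplemented chocolate agar at 37°C with 5% CO2. Imipenem and ampicillin MICs were tested in triplicate on separate days and reported as the range. ATCC 49247 and ATCC 10211 were the quality controls.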

[3] = tested on: Haemophilus influenzae; experiment: Antimicrobial activity against Haemophilus influenzae Rd transformed with ftsI gene from imipenem-resistant invasive nontypeable Haemophilus influenzae isolate 183 by Etest; assay type: functional
Outline: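 Recipient strain Rd (ATCC 51907) was electroporated with the PCR-amplified full-length ftsI gene plus flanking DNA from strain 183, then selected on HTM agar with 4 μg/ml imipenem. Imipenem MIC was then read by Etest on HTM agar per CLSI, in triplicate on separate days, and reported as a range.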

[4] = tested on: Haemophilus influenzae; experiment: Antimicrobial activity against imipenem-resistant invasive nontypeable Haemophilus influenzae isolate 183 by Etest; assay type: functional
Outline: (§2)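 Imipenem MIC read by Etest on Haemophilus test medium (HTM) agar following CLSI guidelines; inoculum about 3 × 10^8 to 4 × 10^8 CFU/ml. H. influenzae ATCC 49247 and ATCC 10211 served as quality controls. Interpretation used CLSI breakpoints. Strains were maintained on Vitox-supplemented chocolate agar at 37°C with 5% CO2.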

[5] = tested on: Haemophilus influenzae; experiment: Antimicrobial activity against imipenem-resistant invasive nontypeable Haemophilus influenzae isolate 184 by Etest; assay type: functional; outline: as §2
[6] = tested on: Haemophilus influenzae; experiment: Antimicrobial activity against imipenem-susceptible invasive nontypeable Haemophilus influenzae isolate 187 by Etest; assay type: functional; outline: as §2
[7] = tested on: Haemophilus influenzae; experiment: Antimicrobial activity against imipenem-susceptible invasive nontypeable Haemophilus influenzae isolate 244 by Etest; assay type: functional; outline: as §2
[8] = tested on: Haemophilus influenzae; experiment: Antimicrobial activity against imipenem-susceptible invasive nontypeable Haemophilus influenzae isolate 248 by Etest; assay type: functional; outline: as §2
[9] = tested on: Haemophilus influenzae; experiment: Antimicrobial activity against Haemophilus influenzae ATCC 10211 by Etest; assay type: functional; outline: as §1
[10] = tested on: Haemophilus influenzae; experiment: Antimicrobial activity against imipenem-resistant invasive nontypeable Haemophilus influenzae isolate 183 at 1.56 uM by Etest; assay type: functional, organism-based
Outline: (§3)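 CCCP was made up as a 100 mM DMSO stock and added to HTM agar at final 3.12, 1.56, 0.781 or 0.390 μM. Imipenem Etest was run on these plates per CLSI on HTM agar.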

[11] = tested on: Haemophilus influenzae; experiment: Antimicrobial activity against imipenem-resistant invasive nontypeable Haemophilus influenzae isolate 184 at 1.56 uM by Etest; assay type: functional, organism-based; outline: as §3
[12] = tested on: Haemophilus influenzae; experiment: Antimicrobial activity against imipenem-resistant invasive nontypeable Haemophilus influenzae isolate 183 by Etest in presence of 0.781 uM efflux pump inhibitor carbonyl cyanide m-chlorophenyl-hydrazone; assay type: functional, organism-based; outline: as §3
[13] = tested on: Haemophilus influenzae; experiment: Antimicrobial activity against imipenem-resistant invasive nontypeable Haemophilus influenzae isolate 184 by Etest in presence of 0.781 uM efflux pump inhibitor carbonyl cyanide m-chlorophenyl-hydrazone; assay type: functional, organism-based; outline: as §3
[14] = tested on: Haemophilus influenzae; experiment: Antimicrobial activity against imipenem-resistant invasive nontypeable Haemophilus influenzae isolate 183 by Etest in presence of 0.390 uM efflux pump inhibitor carbonyl cyanide m-chlorophenyl-hydrazone; assay type: functional, organism-based; outline: as §3
[15] = tested on: Haemophilus influenzae; experiment: Antimicrobial activity against imipenem-resistant invasive nontypeable Haemophilus influenzae isolate 184 by Etest in presence of 0.390 uM efflux pump inhibitor carbonyl cyanide m-chlorophenyl-hydrazone; assay type: functional, organism-based; outline: as §3
[16] = tested on: Haemophilus influenzae; experiment: Antimicrobial activity against imipenem-resistant invasive nontypeable Haemophilus influenzae isolate 183 by standard broth dilution method; assay type: functional
Outline: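 Imipenem MIC by CLSI standard broth dilution method; inoculum 5 × 10^5 CFU/ml.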

[17] = tested on: Haemophilus influenzae; experiment: Antimicrobial activity against imipenem-resistant invasive nontypeable Haemophilus influenzae isolate 184 by standard broth dilution method; assay type: functional
Outline: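 Broth dilution MIC per CLSI standard procedure. Inoculum 5 × 10^5 CFU/ml, lower than the Etest inoculum. Strain first grown on Vitox-supplemented chocolate agar at 37°C with 5% CO2. Beta-lactamase checked by nitrocefin stick test.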

| SMILES | MIC [1] | MIC [2] | MIC [3] | MIC [4] | MIC [5] | MIC [6] | MIC [7] | MIC [8] | MIC [9] | Activity [10] | Activity [11] | Activity [12] | Activity [13] | Activity [14] | Activity [15] | MIC [16] | MIC [17] |
| --- | --- | --- | --- | --- | --- | --- | --- | --- | --- | --- | --- | --- | --- | --- | --- | --- | --- |
| CC1(C)S[C@@H]2[C@H](NC(=O)[C@H](N)c3ccccc3)C(=O)N2[C@H]1C(=O)O [AMPICILLIN] | 0.125 µg/mL (≈ 0.358 µM) | 0.064 µg/mL (≈ 0.183 µM) | 0.38 µg/mL (≈ 1.09 µM) | 0.75 µg/mL (≈ 2.15 µM) | 0.5 µg/mL (≈ 1.43 µM) | 0.19 µg/mL (≈ 0.544 µM) | 0.25 µg/mL (≈ 0.715 µM) | 0.125 µg/mL (≈ 0.358 µM) | – | – | – | – | – | – | – | – | – |
| CO/N=C(\C(=O)N[C@@H]1C(=O)N2C(C(=O)O)=C(COC(C)=O)CS[C@H]12)c1csc(N)n1 [CEFOTAXIME] | 0.016 µg/mL (≈ 0.0351 µM) | 0.5 µg/mL (≈ 1.1 µM) | – | 0.047 µg/mL (≈ 0.103 µM) | 0.125 µg/mL (≈ 0.274 µM) | 0.047 µg/mL (≈ 0.103 µM) | 0.016 µg/mL (≈ 0.0351 µM) | 0.016 µg/mL (≈ 0.0351 µM) | – | – | – | – | – | – | – | – | – |
| CO/N=C(\C(=O)N[C@@H]1C(=O)N2C(C(=O)O)=C(CSc3nc(=O)c(O)nn3C)CS[C@H]12)c1csc(N)n1 [CEFTRIAXONE] | – | < 0.016 µg/mL | < 0.016 µg/mL | 0.032 µg/mL (≈ 0.0577 µM) | – | – | – | – | – | – | – | – | – | – | – | – | – |
| O=C(N[C@H](CO)[C@H](O)c1ccc([N+](=O)[O-])cc1)C(Cl)Cl [CHLORAMPHENICOL] | 0.25 µg/mL (≈ 0.774 µM) | – | – | 0.38 µg/mL (≈ 1.18 µM) | 0.5 µg/mL (≈ 1.55 µM) | 0.38 µg/mL (≈ 1.18 µM) | 0.38 µg/mL (≈ 1.18 µM) | 0.38 µg/mL (≈ 1.18 µM) | – | – | – | – | – | – | – | – | – |
| C[C@@H](O)[C@H]1C(=O)N2C(C(=O)O)=C(SCCNC=N)C[C@H]12 [IMIPENEM ANHYDROUS] | 0.5 µg/mL (≈ 1.67 µM) | 0.38 µg/mL (≈ 1.27 µM) | 4 µg/mL (≈ 13.4 µM) | ≥ 32 µg/mL | ≥ 32 µg/mL | 1.5 µg/mL (≈ 5.01 µM) | 0.5 µg/mL (≈ 1.67 µM) | 0.25 µg/mL (≈ 0.835 µM) | 1.5 µg/mL (≈ 5.01 µM) | inactive | inactive | Active | Active | Active | Active | 2 µg/mL (≈ 6.68 µM) | 1 µg/mL (≈ 3.34 µM) |
